# Data published in ChEMBL document CHEMBL2346532, “Design, synthesis and potent cytotoxic activity of novel podophyllotoxin derivatives” (Bioorg Med Chem, 2013).
# What was measured:
# [1] = Cytotoxicity against human KBVIN cells after 72 hrs by SRB assay; type: functional, cell-based
# Outline: (§1)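 Cells seeded at 3–5 × 10³ per well in RPMI-1640 with 10% FBS containing a range of sample concentrations, exposed 72 h. Attached cells fixed in cold 50% trichloroacetic acid for 30 min, stained with 0.04% sulforhodamine B for 30 min, bound dye dissolved in 10 mM Tris base, absorbance read at 515 nm. Run in triplicate. KBvin is a vincristine-selected multidrug-resistant KB subline.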
# KB [2] = test: Cytotoxicity against human KB cells after 72 hrs by SRB assay; type: functional, cell-based; outline: as §1
# A549 [3] = test: Cytotoxicity against human A549 cells after 72 hrs by SRB assay; type: functional, cell-based; settings: A549, 72 h; outline: as §1
# DU-145 [4] = test: Cytotoxicity against human DU145 cells after 72 hrs by SRB assay; type: functional, cell-based; settings: DU-145, 72 h; outline: as §1
# KB [5] = test: Ratio of etoposide IC50 to compound IC50 for human KB cells; type: functional
# [6] = Ratio of etoposide IC50 to compound IC50 for human KBVIN cells; type: functional
# A549 [7] = test: Ratio of etoposide IC50 to compound IC50 for human A549 cells; type: functional
# DU-145 [8] = test: Ratio of etoposide IC50 to compound IC50 for human DU145 cells; type: functional
Structure (SMILES),IC50 [1],IC50 (KB [2]),IC50 (A549 [3]),IC50 (DU-145 [4]),Ratio IC50 (KB [5]),Ratio IC50 [6],Ratio IC50 (A549 [7]),Ratio IC50 (DU-145 [8])
COc1cc([C@@H]2c3cc4c(cc3[C@@H](NC(=S)NC(=O)c3ccccc3)[C@H]3COC(=O)[C@H]23)OCO4)cc(OC)c1O,9.93 µM,8.96 µM,12 µM,9.88 µM,–,–,–,–
COc1cc([C@@H]2c3cc4c(cc3[C@@H](NC(=S)NC(=O)c3ccc(Cl)cc3)[C@H]3COC(=O)[C@H]23)OCO4)cc(OC)c1O,> 20 µM,> 20 µM,> 20 µM,> 20 µM,–,–,–,–
COc1cc([C@@H]2c3cc4c(cc3[C@@H](NC(=S)NC(=O)c3ccc(Cl)cc3)[C@H]3COC(=O)[C@H]23)OCO4)cc(OC)c1OC,2.01 µM,1.2 µM,1.62 µM,1.16 µM,–,–,–,–
COc1cc([C@@H]2c3cc4c(cc3[C@@H](NC(=S)NC(=O)c3ccc(C)cc3)[C@H]3COC(=O)[C@H]23)OCO4)cc(OC)c1OC,12.2 µM,10.5 µM,11.3 µM,10.5 µM,–,–,–,–
COc1cc([C@@H]2c3cc4c(cc3[C@@H](NC(=S)NC(=O)c3ccc([N+](=O)[O-])cc3)[C@H]3COC(=O)[C@H]23)OCO4)cc(OC)c1OC,1.65 µM,1.33 µM,2.06 µM,1.57 µM,–,–,–,–
COc1cc([C@@H]2c3cc4c(cc3[C@@H](NC(=S)NC(=O)c3cccc([N+](=O)[O-])c3)[C@H]3COC(=O)[C@H]23)OCO4)cc(OC)c1OC,9.86 µM,9.27 µM,10.3 µM,9.82 µM,–,–,–,–
COc1cc([C@@H]2c3cc4c(cc3[C@@H](NC(=S)NC(=O)c3cccnc3)[C@H]3COC(=O)[C@H]23)OCO4)cc(OC)c1OC,16.8 µM,14.2 µM,15.5 µM,11.4 µM,–,–,–,–
COc1cc([C@@H]2c3cc4c(cc3[C@@H](NC(=S)NC(=O)c3cnccc3Cl)[C@H]3COC(=O)[C@H]23)OCO4)cc(OC)c1OC,> 20 µM,> 20 µM,> 20 µM,> 20 µM,–,–,–,–
COc1cc([C@@H]2c3cc4c(cc3[C@@H](NC(=S)NC(=O)c3cccnc3Cl)[C@H]3COC(=O)[C@H]23)OCO4)cc(OC)c1OC,> 20 µM,> 20 µM,> 20 µM,> 20 µM,–,–,–,–
COc1cc([C@@H]2c3cc4c(cc3[C@@H](NC(=S)NC(=O)c3cncc(Br)c3)[C@H]3COC(=O)[C@H]23)OCO4)cc(OC)c1OC,> 20 µM,> 20 µM,> 20 µM,> 20 µM,–,–,–,–
COc1cc([C@@H]2c3cc4c(cc3[C@@H](NC(=S)NC(=O)c3cccs3)[C@H]3COC(=O)[C@H]23)OCO4)cc(OC)c1OC,12.5 µM,11.6 µM,12.3 µM,11.2 µM,–,–,–,–
COc1cc([C@@H]2c3cc4c(cc3[C@@H](NC(=S)NC(=O)c3ccco3)[C@H]3COC(=O)[C@H]23)OCO4)cc(OC)c1OC,> 20 µM,> 20 µM,> 20 µM,> 20 µM,–,–,–,–
COc1cc([C@@H]2c3cc4c(cc3[C@@H](NC(=S)NC(=O)c3ccc5ccccc5c3)[C@H]3COC(=O)[C@H]23)OCO4)cc(OC)c1OC,0.13 µM,0.12 µM,0.11 µM,0.099 µM,20,20,20,20
COc1cc([C@@H]2c3cc4c(cc3[C@@H](NC(=S)NC(=O)c3ccco3)[C@H]3COC(=O)[C@H]23)OCO4)cc(OC)c1O,9.46 µM,8.74 µM,13.7 µM,8.49 µM,–,–,–,–
COc1cc([C@@H]2c3cc4c(cc3[C@@H](NC(=S)NC(=O)c3cccs3)[C@H]3COC(=O)[C@H]23)OCO4)cc(OC)c1O,9.24 µM,8.4 µM,9.82 µM,7.34 µM,–,–,–,–
COc1cc([C@@H]2c3cc4c(cc3[C@@H](NC(=S)NC(=O)c3ccc5ccccc5c3)[C@H]3COC(=O)[C@H]23)OCO4)cc(OC)c1O,10.3 µM,7.23 µM,11.8 µM,6.55 µM,–,–,–,–
COc1cc([C@@H]2c3cc4c(cc3[C@@H](NC(=S)NC(C)=O)[C@H]3COC(=O)[C@H]23)OCO4)cc(OC)c1OC,13.6 µM,13.4 µM,13.1 µM,12.3 µM,–,–,–,–
COc1cc([C@@H]2c3cc4c(cc3[C@@H](NC(=S)NC(=O)C3CCCCC3)[C@H]3COC(=O)[C@H]23)OCO4)cc(OC)c1OC,0.098 µM,0.32 µM,0.19 µM,0.17 µM,20,20,20,20
COc1cc([C@@H]2c3cc4c(cc3[C@@H](NC(=S)NC(=O)c3ccccc3)[C@H]3COC(=O)[C@H]23)OCO4)cc(OC)c1OC,0.81 µM,0.9 µM,1.13 µM,0.97 µM,20,20,20,20
COc1cc([C@@H]2c3cc4c(cc3[C@@H](NC(=S)NC(=O)c3ccc(F)cc3)[C@H]3COC(=O)[C@H]23)OCO4)cc(OC)c1OC,1.38 µM,1.44 µM,1.37 µM,1.15 µM,–,–,–,–
COc1cc([C@@H]2c3cc4c(cc3[C@@H](O[C@@H]3O[C@@H]5CO[C@@H](C)O[C@H]5[C@H](O)[C@H]3O)[C@H]3COC(=O)[C@H]23)OCO4)cc(OC)c1O [ETOPOSIDE],> 20 µM,3.88 µM,2.58 µM,2.03 µM,–,–,–,–
